From ChEMBL document CHEMBL1122773 (1984)
In brackets after ≈: the same amount, converted by molar mass.

How the values were obtained:
Type in all cases: functional
Mus musculus [1] = assay: (§1) In vivo antibacterial activity against Escherichia coli(UC 311) infected mice after oral administration
In short: (§2)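 Fresh drug solutions were given subcutaneously (0.2 mL) or by oral intubation (0.5 mL), per line. Dosing was immediately after infection, then daily for 4 consecutive days, with 3 further days of observation. CD50 was calculated by Spearman-Karber.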

Mus musculus [2] = assay: (§3) In vivo antibacterial activity against Proteus vulgaris(UC 347) infected mice after oral administration; in short: as §2
Mus musculus [3] = assay: In vivo antibacterial activity against Streptococcus pyogenes(UC 152) infected mice after oral administration; in short: as §2
Mus musculus [4] = assay: In vivo antibacterial activity against Streptococcus pneumoniae III(UC 3213) infected mice after oral administration; in short: as §2
Mus musculus [5] = assay: In vivo antibacterial activity against Plasmodium berghei infected mice (Mus musculus) after subcutaneous administration
Mus musculus [6] = assay: (§4) In vivo antibacterial activity against Klebsiella pneumoniae(UC 58) infected mice after oral administration; in short: as §2
Mus musculus [7] = assay: In vivo antibacterial activity against Pasteurella multocida (UC no 264) infected mice after sc administration; in short: as §2
Mus musculus [8] = assay: In vivo antibacterial activity against Staphylococcus aureus (UC no 76) infected mice after sc administration; in short: as §2
Escherichia coli = assay: as §1; in short: as §2
Staphylococcus aureus [9] = assay: In vitro antibacterial activity against the aerobic Staphylococcus aureus (Strain UC no.6687)
In short: (§5)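 Broth microdilution in brain/heart infusion broth with twofold drug dilutions. Inoculum was a standardized suspension giving 10⁵ viable cells/mL final. Plates were incubated 20 h at 37 °C. MIC (mcg/mL) = lowest concentration with no visible growth.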

[10] = system: Fusobacterium necrophorum; assay: In vitro antibacterial activity against the anaerobic Fusobacterium necrophorum (Strain UC no.6568)
In short: (§6)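 Agar dilution with serial twofold drug dilutions in Schaedler broth mixed into molten Wilkens-Chalgren agar. Strains grown 48 h on Schaedler agar, suspended to 0.5 McFarland, and 0.001 mL spotted by replicator. All steps done anaerobically. Incubation 48 h at 37 °C. MIC is the least drug inhibiting growth; a faint film or fewer than three colonies scored negative.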

Proteus vulgaris = assay: as §3; in short: as §2
[11] = system: Paraclostridium bifermentans; assay: In vitro antibacterial activity against the anaerobic Clostridium bifermentans (Strain UC no.6507); in short: as §6
Clostridium tertium = assay: In vitro antibacterial activity against the anaerobic Clostridium tertium(Strain UC no.6508); in short: as §6
Eggerthella lenta = assay: In vitro antibacterial activity against the anaerobic Eubacterium lentum(Strain UC no.6522); in short: as §6
Bacteroides fragilis = assay: In vitro antibacterial activity against the anaerobic Bacteroides fragilis (Strain UC no.6862); in short: as §6
Klebsiella pneumoniae = assay: as §4; in short: as §2
Finegoldia magna = assay: In vitro antibacterial activity against the anaerobic Peptococcus magnus(Strain UC no.6258); in short: as §6
Staphylococcus aureus [12] = assay: In vivo antibacterial activity against Staphylococcus aureus (UC no 76) infected mice after sc administration (value in parenthesis is 95% confidence interval); in short: as §2
Streptococcus pyogenes = assay: In vivo antibacterial activity against Streptococcus pyogenes(UC 152) infected mice after oral administration (value in parenthesis is 95% confidence interval); in short: as §2
Fusobacterium nucleatum = assay: In vitro antibacterial activity against the anaerobic Fusobacterium nucleatum (Strain UC no.6324); in short: as §6
[13] = system: Parabacteroides distasonis; assay: In vitro antibacterial activity against the anaerobic Bacteroides distasonis (Strain UC no.6518)
Staphylococcus aureus [14] = assay: In vitro antibacterial activity against the aerobic Staphylococcus aureus (Strain UC no.6685); in short: as §5
Clostridium novyi = assay: In vitro antibacterial activity against the anaerobic Clostridium novyi B(Strain UC no.6329); in short: as §6

CCC[C@@H]1C[C@@H](C(=O)N[C@@H]([C@H]2O[C@H](SC)[C@H](O)[C@@H](O)[C@H]2O)[C@H](C)Cl)N(C)C1 [CLINDAMYCIN]
CD50 (Mus musculus [1]): >400 mg/kg
CD50 (Mus musculus [2]): >400 mg/kg
CD50 (Mus musculus [3]): 12.3 mg/kg
CD50 (Mus musculus [4]): 37.9 mg/kg
CD50 (Mus musculus [5]): 53 mg/kg
CD50 (Mus musculus [6]): >400 mg/kg
CD50 (Mus musculus [7]): >160 mg/kg
CD50 (Mus musculus [8]): 5.7 mg/kg

CC[C@@H]1CCN[C@H](C(=O)N[C@@H]([C@H]2O[C@H](SC)[C@H](O)[C@@H](O)[C@H]2O)[C@H](C)Cl)C1 [PIRLIMYCIN]
CD50 (Escherichia coli): >400 mg/kg
MIC (Staphylococcus aureus [9]): 0.2 µg/mL (≈ 0.487 µM)
MIC [10]: 0.06 µg/mL (≈ 0.146 µM)
CD50 (Proteus vulgaris): >400 mg/kg
MIC [11]: 0.06 µg/mL (≈ 0.146 µM)
MIC (Clostridium tertium): 7.8 µg/mL (≈ 19 µM)
MIC (Eggerthella lenta): 1 µg/mL (≈ 2.43 µM)
MIC (Bacteroides fragilis): 15.6 µg/mL (≈ 38 µM)
CD50 (Klebsiella pneumoniae): >400 mg/kg
MIC (Finegoldia magna): 0.06 µg/mL (≈ 0.146 µM)
CD50 (Staphylococcus aureus [12]): 0.4 mg/kg
CD50 (Streptococcus pyogenes): 2.9 mg/kg
MIC (Fusobacterium nucleatum): 0.06 µg/mL (≈ 0.146 µM)
MIC [13]: < 0.03 µg/mL
MIC (Staphylococcus aureus [14]): > 25 µg/mL
MIC (Clostridium novyi): 0.12 µg/mL (≈ 0.292 µM)
